ChEMBL document CHEMBL1124216, “A novel class of potential central nervous system agents. 3-Phenyl-2-(1-piperazinyl)-5H-1-benzazepines” (1988)

Assays:
Type in all cases: functional
Mus musculus [1] = assay: Antimaximal electroshock seizure (MES) activity in mice after peroral administration of 100 mg/kg of compound; 5/5; details: route oral
Mus musculus [2] = assay: Antiexploratory activity (EXPL) of mice determined by an antimex activity meter, 100 mg/kg of dose was administered perorally; No inhibition; details: route oral
Mus musculus [3] = assay: Antitremorine activity(TRM) of mice after peroral administration of 100 mg/kg of compound; No inhibition; details: route oral
Mus musculus [4] = assay: Antireserpine activity (RES) of mice after peroral administration of 100 mg/kg of compound; No inhibition; details: route oral
Mus musculus [5] = assay: Antimaximal electroshock seizure (MES) activity in mice after peroral administration of 100 mg/kg of compound; 0/5; details: route oral
Mus musculus [6] = assay: Antireserpine activity (RES) of mice after peroral administration of 100 mg/kg of compound; Slight inhibition (31-50%); details: route oral
Mus musculus [7] = assay: Antitremorine activity(TRM) of mice after peroral administration of 100 mg/kg of compound; Moderate inhibition (51-71%); details: route oral
Mus musculus [8] = assay: Antitremorine activity(TRM) of mice after peroral administration of 100 mg/kg of compound; Slight inhibition (31-50%); details: route oral
Mus musculus [9] = assay: Antiexploratory activity (EXPL) of mice determined by an antimex activity meter, 50 mg/kg of dose was administered perorally; No inhibition; details: route oral
Mus musculus [10] = assay: Antipentylene tetrazole activity was determined in mice when administered perorally; details: po
How it was run: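 Groups of five male Std-ddY mice received compound orally in 0.5% tragacanth, then pentylenetetrazole 175 mg/kg ip. Blockade of the tonic extensor component scored as anticonvulsant. ED50 was the dose protecting 50% of animals (Litchfield-Wilcoxon).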

Mus musculus [11] = assay: Antimaximal electroshock seizure activity was determined in mice when administered perorally; details: po
Canis familiaris = assay: Inhibition of apomorphine induced emesis in dogs at 1 mg/kg of dose.; details: Canis lupus familiaris
How it was run: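 Beagle dogs (10-15 kg), groups of three, given compound po in a gelatin capsule; 2 h later apomorphine hydrochloride 0.3 mg/kg sc. Vomiting counted for 1 h; mean inhibition as percent of control. ED50 is the dose giving 50% inhibition of emesis, by Litchfield-Wilcoxon.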

Mus musculus [12] = assay: 3,4 -Dihydroxy phenylacetic acid (DOPAC) levels in mouse brain at 10 mg/kg dose.
How it was run: (§1)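 Male Std-ddY mice, 20-25 g, dosed orally with compound in 0.5% aqueous tragacanth. DOPAC was measured fluorometrically after purification by column chromatography on Sephadex G-10 and QAE-Sephadex. Brains from five mice per compound were pooled for each determination.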

Mus musculus [13] = assay: 3,4 -Dihydroxy phenylacetic acid (DOPAC) levels in mouse brain at 50 mg/kg dose.; how it was run: as §1
Mus musculus [14] = assay: The homovanillic acid (HVA) levels in mouse brain at 10 mg/kg of dose.
How it was run: (§2)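 Mice dosed orally in 0.5% aqueous tragacanth; brains of five mice per compound pooled. Homovanillic acid measured in brain extracts and reported as brain level.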

Mus musculus [15] = assay: The homovanillic acid (HVA) levels in mouse brain at 50 mg/kg of dose.; how it was run: as §2
Mus musculus [16] = assay: Exploratory activity of mice determined by an antimex activity meter, 50 mg/kg of dose was administered perorally
How it was run: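 Male Std-ddY mice (20-25 g), five per dose; compound in 0.5% aqueous tragacanth given orally. Two hours later each mouse placed in an Animex activity meter cage and locomotor activity counted for 3 min. Mean suppression expressed as percent inhibition of control; ED50 by Litchfield-Wilcoxon.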

Structure (SMILES)	inhibition in vivo at 100 mg/kg (Mus musculus [2]) [%]	inhibition in vivo at 100 mg/kg (Mus musculus [3]) [%]	inhibition in vivo at 100 mg/kg (Mus musculus [4]) [%]	Activity (Mus musculus [5])	further results
NC(=O)N1CCN(C2=Nc3ccc(Br)cc3CC=C2c2ccccc2)CC1	< 30	< 30	< 30		Activity (Mus musculus [1]): 5
Brc1ccc2c(c1)CC=C(c1ccccc1)C(N1CCCCC1)=N2	< 30	< 30		0	inhibition in vivo at 100 mg/kg (Mus musculus [6]): 31%
C1=C(c2ccccc2)C(N2CCN(Cc3ccccc3)CC2)=Nc2ccccc2C1	< 30	< 30		0	
Clc1ccc(C2=CCc3ccc(Cl)cc3N=C2N2CCNCC2)cc1.O=C(O)/C=C/C(=O)O	< 30			0	inhibition in vivo at 100 mg/kg (Mus musculus [6]): 31%; inhibition in vivo at 100 mg/kg (Mus musculus [7]): 51%
CCCc1ccc2c(c1)CC=C(c1ccccc1)C(N1CCN(CC)CC1)=N2.O=C(O)/C=C/C(=O)O	< 30	< 30	< 30	0	
C1=C(c2ccccc2)C(N2CCNCC2)=Nc2ccccc2C1.O=C(O)/C=C/C(=O)O	< 30	< 30	< 30	0	
C=CCN1CCN(C2=Nc3ccc(Br)cc3CC=C2c2ccccc2)CC1	< 30	< 30		0	inhibition in vivo at 100 mg/kg (Mus musculus [6]): 31%
CCN1CCN(C2=Nc3ccc(C(C)C)cc3CC=C2c2ccccc2)CC1.O=C(O)/C=C/C(=O)O	< 30		< 30	0	inhibition in vivo at 100 mg/kg (Mus musculus [8]): 31%
O=C(O)/C=C/C(=O)O.OCCN1CCN(C2=Nc3ccccc3CC=C2c2cccc(C(F)(F)F)c2)CC1	< 30	< 30		0	
CN1CCN(C2=Nc3ccccc3CC=C2c2cccc(C(F)(F)F)c2)CC1.O=C(O)/C=C/C(=O)O	< 30	< 30		0	
O=C(CN1CCN(C2=Nc3ccc(Br)cc3CC=C2c2ccccc2)CC1)c1ccccc1	< 30	< 30	< 30	0	
COc1ccc(CN2CCN(C3=Nc4ccc(Br)cc4CC=C3c3ccccc3)CC2)cc1	< 30	< 30	< 30	0	
Brc1ccc2c(c1)CC=C(c1ccccc1)C(N1CCNCC1)=N2.O=C(O)/C=C/C(=O)O	< 30			0	inhibition in vivo at 100 mg/kg (Mus musculus [6]): 31%
Fc1ccc(C2=CCc3ccccc3N=C2N2CCN(Cc3ccccc3)CC2)cc1					inhibition in vivo at 50 mg/kg (Mus musculus [9]): < 30%
C1=C(c2ccccc2)C(N2CCN(c3ccccc3)CC2)=Nc2ccccc2C1	< 30	< 30	< 30	0	
OCCN1CCN(C2=Nc3ccc(Br)cc3CC=C2c2ccccc2)CC1	< 30	< 30	< 30		ED50 (Mus musculus [10]): 13.2 mg/kg; Activity (Mus musculus [1]): 5; ED50 (Mus musculus [11]): 14.6 mg/kg
Clc1ccccc1C1=CCc2cc(Br)ccc2N=C1N1CCNCC1.O=C(O)/C=C/C(=O)O	< 30	< 30	< 30	0	
Clc1ccc2c(c1)CC=C(c1ccccc1)C(N1CCN(Cc3ccccc3)CC1)=N2	< 30	< 30		0	inhibition in vivo at 100 mg/kg (Mus musculus [6]): 31%
CC(C)c1ccc2c(c1)CC=C(c1ccccc1)C(N1CCN(C)CC1)=N2.O=C(O)/C=C/C(=O)O	< 30		< 30	0	inhibition in vivo at 100 mg/kg (Mus musculus [7]): 51%
O=C(CCN1CCN(C2=Nc3ccc(Br)cc3CC=C2c2ccccc2)CC1)c1ccccc1	< 30	< 30	< 30	0	

Structure (SMILES)	inhibition in vivo at 100 mg/kg (Mus musculus [2]) [%]	inhibition in vivo at 100 mg/kg (Mus musculus [3]) [%]	inhibition in vivo at 100 mg/kg (Mus musculus [4]) [%]	Activity (Mus musculus [5])	further results
Clc1ccc(C2=CCc3ccccc3N=C2N2CCNCC2)cc1.O=C(O)/C=C/C(=O)O	< 30	< 30	< 30	0	
Brc1ccc2c(c1)CC=C(c1ccccc1)C(N1CCN(c3ccccc3)CC1)=N2	< 30	< 30	< 30	0	
NC(=O)N1CCN(C2=Nc3ccc(Cl)cc3CC=C2c2ccccc2)CC1	< 30	< 30	< 30	0	
Clc1ccccc1C1=CCc2ccccc2N=C1N1CCNCC1.O=C(O)/C=C/C(=O)O	< 30	< 30	< 30	0	
C1=C(c2ccccc2)C(N2CCOCC2)=Nc2ccccc2C1.Cl	< 30	< 30	< 30	0	
CN1CCN(C2=Nc3ccc(Br)cc3CC=C2c2ccc(Cl)cc2)CC1.Cl.Cl	< 30	< 30	< 30	0	
CCCc1ccc2c(c1)CC=C(c1ccccc1)C(N1CCN(CCO)CC1)=N2.Cl.Cl	< 30		< 30	0	inhibition in vivo at 100 mg/kg (Mus musculus [7]): 51%
CCCc1ccc2c(c1)CC=C(c1ccccc1)C(N1CCN(C)CC1)=N2.Cl.Cl	< 30		< 30	0	
CN1CCN(C2=Nc3ccccc3CC=C2c2ccc(Br)cc2)CC1.Cl.Cl					inhibition in vivo at 1 mg/kg (Canis familiaris): 72.5%; Control (Mus musculus [12]): 161%; Control (Mus musculus [13]): 233%; Control (Mus musculus [14]): 162%; Control (Mus musculus [15]): 294%; inhibition in vivo at 50 mg/kg (Mus musculus [16]; Mus musculus, po): 13.2%; Inhibition (Mus musculus [16]; route oral, 50 mg/kg): 13.2%; inhibition in vivo at 50 mg/kg (Mus musculus [9]): < 30%
Cc1ccc(C2=CCc3ccccc3N=C2N2CCN(CCO)CC2)cc1.Cl.Cl	< 30	< 30	< 30	0	
Cc1ccc(C2=CCc3ccccc3N=C2N2CCN(C)CC2)cc1.Cl.Cl	< 30			0	inhibition in vivo at 100 mg/kg (Mus musculus [6]): 31%; inhibition in vivo at 100 mg/kg (Mus musculus [8]): 31%
Cl.Cl.OCCN1CCN(C2=Nc3cc(Cl)ccc3CC=C2c2ccccc2)CC1	< 30		< 30	0	inhibition in vivo at 100 mg/kg (Mus musculus [7]): 51%
Cl.Cl.OCCN1CCN(C2=Nc3ccc(Br)cc3CC=C2c2ccc(Cl)cc2)CC1	< 30	< 30	< 30	0	
CCN1CCN(C2=Nc3ccccc3CC=C2c2ccccc2Cl)CC1.Cl.Cl	< 30		< 30	0	inhibition in vivo at 100 mg/kg (Mus musculus [8]): 31%
Cl.Cl.OCCN1CCN(C2=Nc3cc(Cl)ccc3CC=C2c2ccc(Cl)cc2)CC1	< 30	< 30	< 30	0	
CCN1CCN(C2=Nc3ccccc3CC=C2c2ccc(C)cc2)CC1.Cl.Cl	< 30	< 30	< 30	0	
CC(C)c1ccc2c(c1)CC=C(c1ccccc1)C(N1CCN(CCO)CC1)=N2.Cl.Cl	< 30	< 30	< 30	0	
CN1CCN(C2=Nc3cc(Cl)ccc3CC=C2c2ccccc2)CC1.Cl.Cl	< 30		< 30	0	inhibition in vivo at 100 mg/kg (Mus musculus [7]): 51%
NC(=O)N1c2ccccc2C=Cc2ccccc21 [CARBAMAZEPINE]					ED50 (Mus musculus [10]): 10.3 mg/kg; ED50 (Mus musculus [11]): 13.3 mg/kg
O=C1NC(=O)C(c2ccccc2)(c2ccccc2)N1 [PHENYTOIN]					ED50 (Mus musculus [10]): 3.7 mg/kg; ED50 (Mus musculus [11]): 7.9 mg/kg
